Converted amounts (≈) assume the structure as drawn. The source made the active and inactive calls. The rule behind the calls is not given here.
What was measured:
[1] = system: Pseudomonas aeruginosa; test: Antibacterial activity against Pseudomonas aeruginosa ATCC 9027 after 24 hrs; assay type: functional, organism-based
[2] = Metal chelating activity of the compound assessed as ratio of Fe2+ concentration to compound concentration; assay type: functional
How it was run: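 Fe3+ reducing activity by modified ferrozine method; [Fe2+] calculated from extinction coefficient 27,900 M-1cm-1 of Fe(ferrozine)2+ complex, expressed as µM Fe2+ per µM compound. Means ± SD of three parallel measurements.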

[3] = system: Candida albicans; test: Antifungal activity against Candida albicans ATCC 10231 after 24 hrs; assay type: functional
[4] = system: Candida albicans; test: Antifungal activity against Candida albicans ATCC 10231 at 10 to 100 mg/ml after 24 hrs by disc diffusion method; assay type: functional
How it was run: (§1)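 Modified disc diffusion: LB agar plates seeded at 10^6 cells/mL; 6 mm filter discs soaked in 50 µL of compound at 10–100 mg/mL in DMSO or methanol, placed on plates, 37 °C for 24 h. Inhibition zone ≥7 mm scored susceptible. Solvent discs tested; positive controls gentamicine, streptomycine or nystatin discs at 10 mg/mL.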

[5] = system: Bacillus subtilis; test: Antibacterial activity against Bacillus subtilis ATCC 6633 after 24 hrs; assay type: functional
[6] = system: Liver microsomes; test: Antioxidant activity in Wistar rat liver microsomes assessed as reduction of lipid peroxidase activity by TBA assay; assay type: functional; design: concentration or dose not given beside the values; conditions: Microsome
How it was run: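 TBA assay of lipid peroxidation in liver microsomes isolated from three Wistar rats, following Raj et al.; reduced lipid peroxidase activity taken as antioxidant activity, expressed as %.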

[7] = system: Staphylococcus aureus; test: Antibacterial activity against Staphylococcus aureus ATCC 6538 at 10 to 100 mg/ml after 24 hrs by disc diffusion method; assay type: functional; how it was run: as §1
[8] = system: Radical scavenging activity; test: Antioxidant activity assessed as DPPH radical scavenging activity at 80 uM; assay type: functional
How it was run: (§2)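 DPPH radical scavenging per Blois; compounds 10–80 µM in methanol (some runs 10–200 µM, values reported at 80 µM). Absorbance at 517 nm; scavenging % = (A517 control − A517 sample)/A517 control × 100. Alpha tocopherol as control. Means ± SD of three parallel measurements.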

[9] = system: Escherichia coli; test: Antibacterial activity against Escherichia coli ATCC 3509 at 10 to 100 mg/ml after 24 hrs by disc diffusion method; assay type: functional; how it was run: as §1
[10] = system: Staphylococcus aureus; test: Antibacterial activity against Staphylococcus aureus ATCC 6538 after 24 hrs; assay type: functional
[11] = system: Bacillus subtilis; test: Antibacterial activity against Bacillus subtilis ATCC 6633 at 10 to 100 mg/ml after 24 hrs by disc diffusion method; assay type: functional; how it was run: as §1
[12] = system: Pseudomonas aeruginosa; test: Antibacterial activity against Pseudomonas aeruginosa ATCC 9027 at 10 to 100 mg/ml after 24 hrs by disc diffusion method; assay type: functional, organism-based; how it was run: as §1
[13] = system: Escherichia coli; test: Antibacterial activity against Escherichia coli ATCC 3509 after 24 hrs; assay type: functional
[14] = system: Radical scavenging activity; test: Antioxidant activity assessed as DPPH radical scavenging activity at 10 to 80 uM; assay type: functional; how it was run: as §2
[15] = system: Radical scavenging activity; test: Antioxidant activity assessed as DPPH radical scavenging activity at 11 to 1000 uM; assay type: functional
How it was run: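 DPPH scavenging in methanol, read as loss of absorbance at 517 nm, value obtained over 1000–11 µM compound; % = (A517 control − A517 sample)/A517 control × 100. Alpha tocopherol control; three parallel measurements, means ± SD.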

[16] = system: Radical scavenging activity; test: Antioxidant activity assessed as DPPH radical scavenging activity at 11 uM; assay type: functional
How it was run: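 DPPH radical scavenging at 11 µM compound in methanol, absorbance at 517 nm; % scavenging calculated from control versus sample A517. Alpha tocopherol control; mean ± SD of three parallel measurements.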

Row | SMILES | MIC [1] | Ratio [2] | MIC [3] | diameter of the inhibition zone (DIZ) [4] | MIC [5] | Activity [6] | diameter of the inhibition zone (DIZ) [7] | Activity [8] [%] | diameter of the inhibition zone (DIZ) [9] | MIC [10] | diameter of the inhibition zone (DIZ) [11] | diameter of the inhibition zone (DIZ) [12] | MIC [13] | MIC ([3]; ATCC 10231, 24 h) [µg/mL] | MIC ([5]; ATCC 6633, 24 h) [µg/mL] | Activity [14] | MIC ([10]; ATCC 6538, 24 h) [µg/mL] | MIC ([13]; ATCC 3509, 24 h) [µg/mL] | Activity [15] [%] | Activity [16] [%]
1 | O=C1C=CCC(c2ccco2)O1 (racemic) | inactive | 0 | inactive | inactive | inactive | 24.5% | inactive | 38.1 | inactive | inactive | inactive | inactive | inactive | – | – | – | – | – | – | –
2 | O=C1C=CC[C@H](c2cccs2)O1 | inactive | 0.04 | – | 7 mm | – | inactive | 8.5 mm | – | 7 mm | – | 7 mm | inactive | – | 40 (≈ 222 µM) | 50 (≈ 277 µM) | inactive | 40 (≈ 222 µM) | 50 (≈ 277 µM) | – | –
3 | O=C1C=CC[C@H](c2ccco2)O1 | inactive | 0.0092 | inactive | inactive | inactive | 9% | inactive | – | inactive | inactive | inactive | inactive | inactive | – | – | inactive | – | – | – | –
4 | CC1=CCC(c2cccs2)OC1=O (racemic) | inactive | – | – | 12 mm | inactive | – | 7.5 mm | – | 8 mm | – | inactive | inactive | – | 25 (≈ 129 µM) | – | – | 25 (≈ 129 µM) | 12 (≈ 61.8 µM) | 7.11 | –
5 | O=C1C=CCC(c2cccs2)O1 (racemic) | inactive | – | – | 9 mm | – | – | 8.5 mm | – | 8.5 mm | – | 8.5 mm | inactive | – | 25 (≈ 139 µM) | 10 (≈ 55.5 µM) | – | 30 (≈ 166 µM) | 20 (≈ 111 µM) | – | –
6 | Cc1c(C)c2c(c(C)c1O)CC[C@@](C)(CCC[C@H](C)CCC[C@H](C)CCCC(C)C)O2 | – | – | – | – | – | – | – | – | – | – | – | – | – | – | – | 66.2% | – | – | – | –
7 | O=C1C=CC[C@@H](c2ccco2)O1 | inactive | 0 | inactive | inactive | inactive | 7.45% | inactive | 38 | inactive | inactive | inactive | inactive | inactive | – | – | – | – | – | – | –
8 | O=C1C=CC[C@@H](c2cccs2)O1 | inactive | 0 | – | 7 mm | – | inactive | 7 mm | – | 8.5 mm | – | 8.5 mm | inactive | – | 30 (≈ 166 µM) | 20 (≈ 111 µM) | 14% | 50 (≈ 277 µM) | 30 (≈ 166 µM) | – | –
9 | CC1=CC[C@@H](c2cccs2)OC1=O | inactive | – | – | 9 mm | – | inactive | 7 mm | – | 8 mm | – | 11 mm | inactive | – | 25 (≈ 129 µM) | 25 (≈ 129 µM) | inactive | 25 (≈ 129 µM) | 25 (≈ 129 µM) | – | –
10 | CC1=CC(c2cccs2)OC1=O (racemic) | inactive | – | – | 7.5 mm | inactive | – | inactive | – | inactive | inactive | inactive | inactive | inactive | 25 (≈ 139 µM) | – | – | – | – | – | 93.3
11 | O=C1C=C[C@@H](c2cccs2)O1 | inactive | 0.015 | inactive | inactive | inactive | 54.7% | inactive | – | inactive | inactive | inactive | inactive | inactive | – | – | inactive | – | – | – | –
12 | O=C1C=CC(c2cccs2)O1 (racemic) | inactive | 0.44 | – | 9 mm | inactive | 58.8% | inactive | – | inactive | inactive | inactive | inactive | inactive | 100 (≈ 602 µM) | – | inactive | – | – | – | –
13 | CC1=C[C@@H](c2cccs2)OC1=O | inactive | – | inactive | inactive | inactive | – | inactive | – | 9.5 mm | inactive | inactive | inactive | – | – | – | – | – | 25 (≈ 139 µM) | – | 50.6
14 | CC1=CC[C@H](c2cccs2)OC1=O | inactive | – | – | 9 mm | – | inactive | 10 mm | – | 9 mm | – | 7 mm | inactive | – | 25 (≈ 129 µM) | 25 (≈ 129 µM) | inactive | 25 (≈ 129 µM) | 25 (≈ 129 µM) | – | –

Source: ChEMBL document CHEMBL2069265, “Synthesis and biological evaluation of optically active conjugated γ- and δ-lactone derivatives” (2012)
